In ChEMBL document CHEMBL1158128, “Cytotoxic styryl-lactones from the leaves and twigs of Polyalthia crassa” (2006):
≈ marks a conversion by molar mass, not a printed value.

Assays:
Conditions in all cases: read-out: ED50 (the source's name)
[1] = system: P388; assay: Cytotoxicity against mouse P388 cells by SRB assay; assay type: functional
Procedure, shortened: (§1)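 Colorimetric cytotoxicity read-out on a panel of cultured mammalian cancer cell lines, run by an earlier published method, with ellipticine as the positive control.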

[2] = system: KB; assay: Cytotoxicity against human KB cells by SRB assay; assay type: functional; procedure, shortened: as §1
[3] = system: Col2; assay: Cytotoxicity against human Col2 cells by SRB assay; assay type: functional; procedure, shortened: as §1
[4] = Cytotoxicity against human BCA1 cells by SRB assay; assay type: functional; procedure, shortened: as §1
[5] = system: Lu1; assay: Cytotoxicity against human Lu1 cells by SRB assay; assay type: functional; procedure, shortened: as §1
[6] = Cytotoxicity against rat ASK cells by SRB assay

| SMILES | EC50 [1] [µg/mL] | EC50 [2] [µg/mL] | EC50 [3] [µg/mL] | EC50 [4] [µg/mL] | EC50 [5] [µg/mL] | EC50 [6] [µg/mL] |
| --- | --- | --- | --- | --- | --- | --- |
| Cc1c2ccncc2c(C)c2c1[nH]c1ccccc12 [ELLIPTECINE] | 0.52 (≈ 2.11 µM) | 0.65 (≈ 2.64 µM) | 0.53 (≈ 2.15 µM) | 0.65 (≈ 2.64 µM) | 0.56 (≈ 2.27 µM) | 0.6 (≈ 2.44 µM) |
| O=C(/C=C/c1ccccc1)O[C@H](c1ccccc1)[C@H]1O[C@@H]2CC(=O)O[C@@H]2[C@H]1O [(+)-CRASSALACTONE C] | > 5 | > 5 | > 5 | > 5 | > 5 | > 5 |
| COc1c(O)cc2c3c(cc4ccccc4c13)NC2=O [ARISTOLACTAM AII] | 2.7 (≈ 10.2 µM) | > 5 | > 5 | > 5 | > 5 | > 5 |
| O=C1C=C[C@]2(C[C@H](O)[C@@H](c3ccccc3)O2)O1 | 1.1 (≈ 4.74 µM) | 3.3 (≈ 14.2 µM) | 4 (≈ 17.2 µM) | 3.2 (≈ 13.8 µM) | > 5 | 3.1 (≈ 13.3 µM) |
| O=C1C=C[C@H](OC(=O)/C=C/c2ccccc2)[C@H]([C@H](O)[C@H](O)c2ccccc2)O1 | 0.18 (≈ 0.473 µM) | 1.7 (≈ 4.47 µM) | 1.9 (≈ 4.99 µM) | 0.92 (≈ 2.42 µM) | 1.9 (≈ 4.99 µM) | 1.6 (≈ 4.21 µM) |
| O=C1C=C[C@H](OC(=O)/C=C/c2ccccc2)[C@H]([C@H](OC(=O)/C=C/c2ccccc2)[C@H](OC(=O)/C=C/c2ccccc2)c2ccccc2)O1 | 3.1 (≈ 4.84 µM) | > 5 | > 5 | > 5 | > 5 | > 5 |
| O=C(/C=C/c1ccccc1)O[C@@H]1[C@H]([C@@H](O)c2ccccc2)O[C@H]2CC(=O)O[C@@H]12 [(+)-CRASSALACTONE B] | 3.8 (≈ 9.99 µM) | > 5 | > 5 | > 5 | > 5 | > 5 |
